The source of these data is publication PMC4382910 (Angewandte Chemie (International ed. in English), 2014).

In this assay the test system is HeLa cells. Put plainly: Protein fatty-acylation levels in cells by chemical reporter alk-14. Type of assay: cell-based, human. Conditions: nuclear lysates, in-gel fluorescence, Sirt2 inhibitor. Summed up:
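HeLa cells with Sirt2 perturbed by siRNA knockdown or a selective Sirt2 inhibitor were cultured with fatty-acid chemical reporter alk-14. After harvest, cytosolic and nuclear lysates were prepared and core histones extracted. Reporter-labeled proteins were conjugated to a rhodamine dye by azide-alkyne click chemistry, and fatty-acylation levels were compared by fluorescence.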

Consider `N#C/C(=C\c1ccc(-c2cc(Cl)ccc2Cl)o1)C(=O)Nc1cccc2ncccc12` [AGK2], for which the “labeling of core histones by alk-14” value is on record as “enhanced”.
